We go through one compound from ChEMBL document CHEMBL4425094, “Novel Benzo[a]quinolizidine Analogs Induce Cancer Cell Death through Paraptosis and Apoptosis” (J Med Chem, 2016).

Active and inactive are the calls of the source. No cut-off for these calls is given here.

The test system of experiment [1] is PC-3. The experiment is described as follows: Induction of apoptosis in human PC3 cells assessed as late apoptotic cells at 2 uM after 24 hrs by Annexin V-FITC/propidium iodide based flow cytometric analysis (reference value: 1.1 %). Type of experiment: functional. In a few lines: (§1)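 PC3 cells exposed to 0.5, 1 or 2 μM for 24 h, then stained with Annexin V-FITC and PI and analyzed by FACSCalibur flow cytometry. Populations assigned as necrotic (Annexin V−/PI+), late apoptotic (double positive), normal (Annexin V−/PI−) and early apoptotic (Annexin V+/PI−). DMSO vehicle control.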
For orientation: In flow cytometry, cells or beads pass a laser one at a time.

Experiment [2] has as its system PC-3. The experiment is described as follows: Induction of cell cycle arrest in human PC3 cells assessed as accumulation in S phase at 1 uM after 24 hrs by […]propidium iodide based flow cytometric analysis (reference value: 21 to 31.6 %). The format is functional.
The subject of experiment [3] is PC-3. The experiment is described as follows: Induction of cell cycle arrest in human PC3 cells assessed as accumulation in G0/G1 phase at 1 uM after 24 hrs by […]propidium iodide based flow cytometric analysis (reference value: 43.5 to 62.5 %). Type of experiment: functional.
The subject of experiment [4] is PC-3. The experiment is described as follows: Induction of autophagy in human PC3 cells assessed as vacuole formation at 1 uM after 24 hrs in presence of […] inhibitor E-64d by phase-contrast microscopic analysis. The format is functional, cell-based. In short, it runs like this: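 PC3 cells were pretreated with the autophagy inhibitor (3-MA or E64d), then exposed to 1 μM test agent for 24 h. Morphology was imaged by phase-contrast microscopy, and viability was read by MTT at 570 nm. Comparison was against agent-only cells.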

In experiment [5] the test system is PC-3. The experiment is described as follows: Induction of apoptosis in human PC3 cells assessed as late apoptotic cells at 0.5 uM after 24 hrs by Annexin V-FITC/propidium iodide based flow cytometric analysis (reference value: 1.1 %). Type of experiment: functional. In a few lines:
as §1

The subject of experiment [6] is PC-3. The experiment is described as follows: Induction of apoptosis in human PC3 cells assessed as late apoptotic cells at 1 uM after 24 hrs by Annexin V-FITC/propidium iodide based flow cytometric analysis (reference value: 1.1 %). The format is functional. In a few lines:
as §1

Experiment [7] has as its system PC-3. The experiment is described as follows: Induction of apoptosis in human PC3 cells assessed as necrotic cells at 2 uM after 24 hrs by Annexin V-FITC/propidium iodide based flow cytometric analysis (reference value: 1.1 %). The format is functional. In a few lines: as §1
The subject of experiment [8] is PC-3. Briefly: Induction of apoptosis in human in human PC3 cells assessed as reduction in cell viability in presence of caspase inhibitor by MTT assay. For orientation: Formazan colour is commonly taken as a measure of viable cells.
Experiment [9] relates to PC-3. The experiment is described as follows: Induction of cell cycle arrest in human PC3 cells assessed as accumulation in G2 phase at 2 uM after 24 hrs by […]propidium iodide based flow cytometric analysis (reference value: 16.3 to 25 %). The format is functional.
Experiment [10] deals with PC-3. Briefly: Cytotoxicity against human PC3 cells assessed as reduction in cell viability at 1 uM after 24 hrs in presence of […] inhibitor E-64d by MTT assay. The format is functional, cell-based. In short, it runs like this:
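PC3 cells pretreated with autophagy inhibitor 3-MA or E64d, then given 1 μM compound for 24 h. Viability measured by MTT (4 h, 570 nm). Morphology checked by phase-contrast microscopy.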

Experiment [11] concerns PC-3. The experiment is described as follows: Induction of autophagy in human PC3 cells transfected with LC3-targeting siRNA assessed as vacuole formation at 1 uM after 24 hrs by phase-contrast microscopic analysis. Type of experiment: functional, cell-based. In short, it runs like this: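 PC3 cells plated at 20−30% confluency, then transfected 24 h later with 50 nM LC3-targeting or scrambled siRNA by lipofection. After 48 h they were exposed to 1 μM agent for a further 24 h, followed by phase-contrast imaging and Western blotting.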

The subject of experiment [12] is PC-3. Briefly: Induction of apoptosis in human PC3 cells assessed as early apoptotic cells at 0.5 uM after 24 hrs by Annexin V-FITC/propidium iodide based flow cytometric analysis (reference value: 2.3 %). Type of experiment: functional. In a few lines: as §1
In experiment [13] the test system is PC-3. Briefly: Induction of apoptosis in human PC3 cells after 24 hrs by Annexin V-FITC/propidium iodide based flow cytometric analysis. The format is functional, cell-based. In short, it runs like this: as §1
The test system of experiment [14] is PC-3. The experiment is described as follows: Induction of autophagy in human PC3 cells assessed as upregulation of LC3 expression after 24 hrs by Western blot analysis. The format is functional, cell-based. In a few lines: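 PC3 cells in RPMI 1640 with 10% FBS, treated at 50−70% confluence for a time course up to 24 h; DMSO vehicle control. Lysed in RIPA buffer; 40 μg protein run on SDS-PAGE, transferred to nitrocellulose, primary antibody overnight at 4 °C, HRP secondary 45 min, ECL detection. GAPDH or β-actin loading control.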
A general note: In western blotting, separated proteins are transferred to a membrane and probed.

For experiment [15], the target named is T1, Eukaryotic translation initiation factor 2-alpha kinase 3 (Homo sapiens) (UniProt Q9NZJ5).
T1 sequence (whole entry): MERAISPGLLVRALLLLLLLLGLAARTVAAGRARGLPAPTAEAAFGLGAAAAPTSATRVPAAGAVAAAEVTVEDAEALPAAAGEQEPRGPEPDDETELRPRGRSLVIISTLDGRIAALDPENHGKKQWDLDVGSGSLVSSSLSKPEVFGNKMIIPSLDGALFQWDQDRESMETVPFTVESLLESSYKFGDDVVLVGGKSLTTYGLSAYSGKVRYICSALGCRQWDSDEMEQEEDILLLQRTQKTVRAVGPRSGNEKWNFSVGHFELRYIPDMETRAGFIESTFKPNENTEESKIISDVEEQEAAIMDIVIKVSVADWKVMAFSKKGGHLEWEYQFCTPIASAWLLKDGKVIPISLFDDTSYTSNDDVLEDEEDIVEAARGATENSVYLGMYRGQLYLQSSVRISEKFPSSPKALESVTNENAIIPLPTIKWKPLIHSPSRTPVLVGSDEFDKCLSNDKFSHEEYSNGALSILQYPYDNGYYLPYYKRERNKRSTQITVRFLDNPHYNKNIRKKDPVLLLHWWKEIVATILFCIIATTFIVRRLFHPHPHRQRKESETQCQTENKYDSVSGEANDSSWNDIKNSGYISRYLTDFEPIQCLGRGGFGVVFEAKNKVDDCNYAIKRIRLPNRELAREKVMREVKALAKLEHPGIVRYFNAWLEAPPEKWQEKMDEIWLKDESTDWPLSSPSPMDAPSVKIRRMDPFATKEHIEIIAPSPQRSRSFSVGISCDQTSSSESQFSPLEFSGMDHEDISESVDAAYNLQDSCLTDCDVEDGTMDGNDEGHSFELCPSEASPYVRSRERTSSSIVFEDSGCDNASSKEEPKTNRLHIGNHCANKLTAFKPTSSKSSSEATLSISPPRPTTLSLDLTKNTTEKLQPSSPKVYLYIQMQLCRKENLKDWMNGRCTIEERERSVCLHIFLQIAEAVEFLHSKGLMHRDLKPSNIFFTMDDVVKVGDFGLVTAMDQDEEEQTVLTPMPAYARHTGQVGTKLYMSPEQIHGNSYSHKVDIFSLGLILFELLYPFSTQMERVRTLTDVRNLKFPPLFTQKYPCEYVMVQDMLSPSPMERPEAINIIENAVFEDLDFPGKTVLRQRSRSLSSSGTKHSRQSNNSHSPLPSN
Briefly: Activation of PERK phosphorylation in human PC3 cells assessed as eIF2alpha phosphorylation after 24 hrs by Western blot analysis. The format is cell-based. In a few lines: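 PC3 cells in RPMI 1640 with 10% FBS, treated with compound for timed intervals. DMSO vehicle control. Lysis in RIPA buffer, 40 μg protein per lane on SDS-PAGE, transfer to nitrocellulose. Primary antibodies overnight at 4 °C, HRP-secondary 45 min, ECL detection. GAPDH or β-actin used as loading control.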

Take `Cc1cc(C)cc(COc2cc3c(cc2OCc2cc(C)cc(C)c2)[C@@H]2C[C@H](O)C[C@@H](C)N2CC3)c1` (racemic): the Activity is listed as 36.4% in experiment [1]; 10.1 - 20.4% in experiment [2]; 65.1 - 78% in experiment [3]; 1.2% in [5]; 2.6% in experiment [6]; 3.1% in [7]. The Activity in experiment [9] is 10.8 - 12.3%; in experiment [12] it was 2.5%; in experiment [13], “Dose-dependent effect”. In addition, the outcome in experiment [4], in experiment [14] and in [15] was Active. The result in experiment [8], in experiment [10] and in experiment [11] was inactive.
